≈ marks a conversion by molar mass, not a printed value.
Columns and labels:
Type in all cases: functional
Escherichia coli [1] = test: Antibacterial activity against beta-lactamase-negative Escherichia coli E345 incubated up to 7 days by agar dilution method; settings: E345, 168 h
Klebsiella pneumoniae [2] = test: Antibacterial activity against beta-lactamase-positive ESBL-negative Klebsiella pneumoniae E472 incubated up to 7 days by agar dilution method; settings: E472, 168 h
Klebsiella pneumoniae [3] = test: Antibacterial activity against beta-lactamase-positive ESBL-negative Klebsiella pneumoniae E481 incubated up to 7 days by agar dilution method; settings: E481, 168 h
Klebsiella pneumoniae [4] = test: Antibacterial activity against beta-lactamase-positive ESBL-positive Klebsiella pneumoniae E453 incubated up to 7 days by agar dilution method; settings: E453, 168 h
Procedure, shortened: (§1)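 MIC by CLSI agar dilution, with quality-control strains in each run. Beta-lactamase status was set by 30 μg cefazolin Kirby-Bauer disk diffusion. ESBL status was set by cefotaxime and ceftazidime disks (30 μg) with and without clavulanic acid (10 μg).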

Klebsiella pneumoniae [5] = test: Antibacterial activity against beta-lactamase-positive ESBL-negative Klebsiella pneumoniae E511 incubated up to 7 days by agar dilution method; settings: E511, 168 h
Escherichia coli [6] = test: Antibacterial activity against beta-lactamase-negative Escherichia coli E348 incubated up to 7 days by agar dilution method; settings: E348, 168 h
Escherichia coli [7] = test: Antibacterial activity against beta-lactamase-positive ESBL-negative Escherichia coli E412 incubated up to 7 days by agar dilution method; settings: E412, 168 h; procedure, shortened: as §1
Escherichia coli [8] = test: Antibacterial activity against beta-lactamase-positive ESBL-negative Escherichia coli E415 incubated up to 7 days by agar dilution method; settings: E415, 168 h; procedure, shortened: as §1
Escherichia coli [9] = test: Antibacterial activity against beta-lactamase-positive ESBL-positive Escherichia coli E459 incubated up to 7 days by agar dilution method; settings: E459, 168 h; procedure, shortened: as §1
Escherichia coli [10] = test: Antibacterial activity against beta-lactamase-positive ESBL-negative Escherichia coli E483 […] by agar dilution method
Escherichia coli [11] = test: Antibacterial activity against beta-lactamase-positive ESBL-negative Escherichia coli E484 incubated up to 7 days by agar dilution method; settings: E484, 168 h
Klebsiella pneumoniae [12] = test: Antibacterial activity against beta-lactamase-negative Klebsiella pneumoniae E360 incubated up to 7 days by agar dilution method; settings: E360, 168 h
Klebsiella pneumoniae [13] = test: Antibacterial activity against beta-lactamase-negative Klebsiella pneumoniae E361 incubated up to 7 days by agar dilution method; settings: E361, 168 h
Klebsiella pneumoniae [14] = test: Antibacterial activity against beta-lactamase-negative Klebsiella pneumoniae E362 incubated up to 7 days by agar dilution method; settings: E362, 168 h
Acinetobacter baumannii [15] = test: Antibacterial activity against Acinetobacter baumannii A897 assessed as mutant prevention concentration after overnight incubation
Acinetobacter baumannii [16] = test: Antibacterial activity against Acinetobacter baumannii A894 assessed as mutant prevention concentration after overnight incubation
Acinetobacter baumannii [17] = test: Antibacterial activity against Acinetobacter baumannii A903 assessed as mutant prevention concentration after overnight incubation
Klebsiella pneumoniae [18] = test: Antibacterial activity against beta-lactamase-negative Klebsiella pneumoniae E418 assessed as mutant prevention concentration after overnight incubation
Procedure, shortened: (§2)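 Overnight growth on blood trypticase soy agar (35°C, air) was resuspended in 0.9% saline and counted on drug-free Mueller-Hinton agar. […] Colonies were retested by agar dilution to confirm mutants. MPC was the lowest concentration preventing resistant-mutant growth.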

Klebsiella pneumoniae [19] = test: Antibacterial activity against beta-lactamase-positive ESBL-positive Klebsiella pneumoniae E476 assessed as mutant prevention concentration after overnight incubation; procedure, shortened: as §2
Klebsiella pneumoniae [20] = test: Antibacterial activity against beta-lactamase-positive ESBL-negative Klebsiella pneumoniae E480 assessed as mutant prevention concentration after overnight incubation; procedure, shortened: as §2
Klebsiella pneumoniae [21] = test: Antibacterial activity against beta-lactamase-positive ESBL-negative Klebsiella pneumoniae E477 assessed as mutant prevention concentration after overnight incubation; procedure, shortened: as §2
Klebsiella pneumoniae [22] = test: Antibacterial activity against beta-lactamase-positive ESBL-negative Klebsiella pneumoniae E481 assessed as mutant prevention concentration after overnight incubation; procedure, shortened: as §2
Klebsiella pneumoniae [23] = test: Antibacterial activity against beta-lactamase-positive ESBL-positive Klebsiella pneumoniae E457 assessed as mutant prevention concentration after overnight incubation; procedure, shortened: as §2
Pseudomonas aeruginosa [24] = test: Antibacterial activity against Pseudomonas aeruginosa P327 assessed as mutant prevention concentration after overnight incubation
Pseudomonas aeruginosa [25] = test: Antibacterial activity against Pseudomonas aeruginosa P337 assessed as mutant prevention concentration after overnight incubation
Pseudomonas aeruginosa [26] = test: Antibacterial activity against Pseudomonas aeruginosa P338 assessed as mutant prevention concentration after overnight incubation
Pseudomonas aeruginosa [27] = test: Antibacterial activity against Pseudomonas aeruginosa P328 assessed as mutant prevention concentration after overnight incubation
Pseudomonas aeruginosa [28] = test: Antibacterial activity against Pseudomonas aeruginosa P349 assessed as mutant prevention concentration after overnight incubation
Pseudomonas aeruginosa [29] = test: Antibacterial activity against Pseudomonas aeruginosa P370 assessed as mutant prevention concentration after overnight incubation
Pseudomonas aeruginosa [30] = test: Antibacterial activity against Pseudomonas aeruginosa P358 assessed as mutant prevention concentration after overnight incubation
Pseudomonas aeruginosa [31] = test: Antibacterial activity against Pseudomonas aeruginosa P376 assessed as mutant prevention concentration after overnight incubation
Pseudomonas aeruginosa [32] = test: Antibacterial activity against Pseudomonas aeruginosa P326 assessed as mutant prevention concentration after overnight incubation
Acinetobacter baumannii [33] = test: Antibacterial activity against Acinetobacter baumannii A911 assessed as mutant prevention concentration after overnight incubation
Escherichia coli [34] = test: Antibacterial activity against beta-lactamase-negative Escherichia coli E345 assessed as mutant prevention concentration after overnight incubation
Escherichia coli [35] = test: Antibacterial activity against beta-lactamase-negative Escherichia coli E346 assessed as mutant prevention concentration after overnight incubation
Escherichia coli [36] = test: Antibacterial activity against beta-lactamase-negative Escherichia coli E347 assessed as mutant prevention concentration after overnight incubation
Escherichia coli [37] = test: Antibacterial activity against beta-lactamase-negative Escherichia coli E350 assessed as mutant prevention concentration after overnight incubation
Escherichia coli [38] = test: Antibacterial activity against beta-lactamase-negative Escherichia coli E408 assessed as mutant prevention concentration after overnight incubation
Escherichia coli [39] = test: Antibacterial activity against beta-lactamase-negative Escherichia coli E409 assessed as mutant prevention concentration after overnight incubation
Escherichia coli [40] = test: Antibacterial activity against beta-lactamase-positive ESBL-negative Escherichia coli E415 assessed as mutant prevention concentration after overnight incubation; procedure, shortened: as §2
Escherichia coli [41] = test: Antibacterial activity against beta-lactamase-negative Escherichia coli E425 assessed as mutant prevention concentration after overnight incubation
Escherichia coli [42] = test: Antibacterial activity against beta-lactamase-positive ESBL-positive Escherichia coli E452 assessed as mutant prevention concentration after overnight incubation; procedure, shortened: as §2
Escherichia coli [43] = test: Antibacterial activity against beta-lactamase-positive ESBL-positive Escherichia coli E459 assessed as mutant prevention concentration after overnight incubation; procedure, shortened: as §2
Escherichia coli [44] = test: Antibacterial activity against beta-lactamase-positive ESBL-positive Escherichia coli E465 assessed as mutant prevention concentration after overnight incubation; procedure, shortened: as §2
Klebsiella pneumoniae [45] = test: Antibacterial activity against beta-lactamase-negative Klebsiella pneumoniae E358 assessed as mutant prevention concentration after overnight incubation
Klebsiella pneumoniae [46] = test: Antibacterial activity against beta-lactamase-negative Klebsiella pneumoniae E360 assessed as mutant prevention concentration after overnight incubation
Klebsiella pneumoniae [47] = test: Antibacterial activity against beta-lactamase-negative Klebsiella pneumoniae E419 assessed as mutant prevention concentration after overnight incubation; procedure, shortened: as §2

C[C@@H](O)[C@H]1C(=O)N2C(C(=O)O)=C(S[C@@H]3CN[C@H](C(=O)N(C)C)C3)[C@H](C)[C@H]12 [MEROPENEM]
MIC (Escherichia coli [1]): 0.03 µg/mL (≈ 0.0782 µM) | MIC (Klebsiella pneumoniae [2]): 4 µg/mL (≈ 10.4 µM) | MIC (Klebsiella pneumoniae [3]): 1 µg/mL (≈ 2.61 µM) | MIC (Klebsiella pneumoniae [4]): 0.06 µg/mL (≈ 0.156 µM) | MIC (Klebsiella pneumoniae [5]): 4 µg/mL (≈ 10.4 µM) | MIC (Escherichia coli [6]): 0.03 µg/mL (≈ 0.0782 µM) | MIC (Escherichia coli [7]): 0.06 µg/mL (≈ 0.156 µM) | MIC (Escherichia coli [8]): 0.06 µg/mL (≈ 0.156 µM) | MIC (Escherichia coli [9]): 0.03 µg/mL (≈ 0.0782 µM) | MIC (Escherichia coli [10]): 0.5 µg/mL (≈ 1.3 µM) | MIC (Escherichia coli [11]): 1 µg/mL (≈ 2.61 µM) | MIC (Klebsiella pneumoniae [12]): 0.03 µg/mL (≈ 0.0782 µM) | MIC (Klebsiella pneumoniae [13]): 0.06 µg/mL (≈ 0.156 µM) | MIC (Klebsiella pneumoniae [14]): 0.06 µg/mL (≈ 0.156 µM) | MPC (Acinetobacter baumannii [15]): 1 µg/mL | MPC (Acinetobacter baumannii [16]): 2 µg/mL | MPC (Acinetobacter baumannii [17]): 8 µg/mL | MPC (Klebsiella pneumoniae [18]): 0.125 µg/mL | MPC (Klebsiella pneumoniae [19]): >64 µg/mL | MPC (Klebsiella pneumoniae [20]): 16 µg/mL | MPC (Klebsiella pneumoniae [21]): 8 µg/mL | MPC (Klebsiella pneumoniae [22]): 16 µg/mL | MPC (Klebsiella pneumoniae [23]): 0.125 µg/mL | MPC (Pseudomonas aeruginosa [24]): 8 µg/mL | MPC (Pseudomonas aeruginosa [25]): 8 µg/mL | MPC (Pseudomonas aeruginosa [26]): >4 µg/mL | MPC (Pseudomonas aeruginosa [27]): 16 µg/mL | MPC (Pseudomonas aeruginosa [28]): 16 µg/mL | MPC (Pseudomonas aeruginosa [29]): >4 µg/mL | MPC (Pseudomonas aeruginosa [30]): 32 µg/mL | MPC (Pseudomonas aeruginosa [31]): 16 µg/mL | MPC (Pseudomonas aeruginosa [32]): 64 µg/mL | MPC (Acinetobacter baumannii [33]): 8 µg/mL | MPC (Escherichia coli [34]): 0.06 µg/mL | MPC (Escherichia coli [35]): 0.06 µg/mL | MPC (Escherichia coli [36]): 0.06 µg/mL | MPC (Escherichia coli [37]): 0.06 µg/mL | MPC (Escherichia coli [38]): 0.06 µg/mL | MPC (Escherichia coli [39]): 0.06 µg/mL | MPC (Escherichia coli [40]): 0.125 µg/mL | MPC (Escherichia coli [41]): 0.06 µg/mL | MPC (Escherichia coli [42]): 0.06 µg/mL | MPC (Escherichia coli [43]): 0.125 µg/mL | MPC (Escherichia coli [44]): >1 µg/mL | MPC (Klebsiella pneumoniae [45]): 0.06 µg/mL | MPC (Klebsiella pneumoniae [46]): 0.125 µg/mL | MPC (Klebsiella pneumoniae [47]): 0.125 µg/mL

C[C@@H](O)[C@H]1C(=O)N2C(C(=O)O)=C(S[C@@H]3CN[C@H](C(=O)Nc4cccc(C(=O)O)c4)C3)[C@H](C)[C@H]12
MIC (Escherichia coli [1]): 0.008 µg/mL (≈ 0.0168 µM) | MIC (Klebsiella pneumoniae [2]): 8 µg/mL (≈ 16.8 µM) | MIC (Klebsiella pneumoniae [3]): 4 µg/mL (≈ 8.41 µM) | MIC (Klebsiella pneumoniae [4]): 0.5 µg/mL (≈ 1.05 µM) | MIC (Klebsiella pneumoniae [5]): 8 µg/mL (≈ 16.8 µM) | MIC (Escherichia coli [6]): 0.008 µg/mL (≈ 0.0168 µM) | MIC (Escherichia coli [7]): 0.06 µg/mL (≈ 0.126 µM) | MIC (Escherichia coli [8]): 0.125 µg/mL (≈ 0.263 µM) | MIC (Escherichia coli [9]): 0.03 µg/mL (≈ 0.0631 µM) | MIC (Escherichia coli [10]): 4 µg/mL (≈ 8.41 µM) | MIC (Escherichia coli [11]): 8 µg/mL (≈ 16.8 µM) | MIC (Klebsiella pneumoniae [12]): 0.008 µg/mL (≈ 0.0168 µM) | MIC (Klebsiella pneumoniae [13]): 0.016 µg/mL (≈ 0.0336 µM) | MIC (Klebsiella pneumoniae [14]): 0.016 µg/mL (≈ 0.0336 µM) | MPC (Klebsiella pneumoniae [18]): 0.125 µg/mL | MPC (Klebsiella pneumoniae [19]): 32 µg/mL | MPC (Klebsiella pneumoniae [20]): 32 µg/mL | MPC (Klebsiella pneumoniae [21]): 32 µg/mL | MPC (Klebsiella pneumoniae [22]): 8 µg/mL | MPC (Klebsiella pneumoniae [23]): 0.125 µg/mL | MPC (Escherichia coli [34]): 0.03 µg/mL | MPC (Escherichia coli [35]): 0.03 µg/mL | MPC (Escherichia coli [36]): 0.03 µg/mL | MPC (Escherichia coli [37]): 0.03 µg/mL | MPC (Escherichia coli [38]): 0.06 µg/mL | MPC (Escherichia coli [39]): 0.125 µg/mL | MPC (Escherichia coli [40]): 0.5 µg/mL | MPC (Escherichia coli [41]): 0.03 µg/mL | MPC (Escherichia coli [42]): 0.25 µg/mL | MPC (Escherichia coli [43]): 0.06 µg/mL | MPC (Escherichia coli [44]): 8 µg/mL | MPC (Klebsiella pneumoniae [45]): 0.03 µg/mL | MPC (Klebsiella pneumoniae [46]): 0.03 µg/mL | MPC (Klebsiella pneumoniae [47]): 0.03 µg/mL

— ChEMBL document CHEMBL1255475, “Mutant prevention concentrations of four carbapenems against gram-negative rods” (2010)
